Assay results reported in ChEMBL document CHEMBL2440062, “New nucleotide-competitive non-nucleoside inhibitors of terminal deoxynucleotidyl transferase: discovery, characterization, and crystal structure in complex with the target” (J Med Chem, 2013).
pIC50: −log10 of the molar value.

Key:
[1] = biological target: T1, DNA polymerase lambda (Homo sapiens) (UniProt Q9UGP5); assay: Inhibition of human recombinant full length DNA polymerase lambda TdT-like activity using [3H]dNTP as substrate after 10 mins by scintillation counting analysis
T1 sequence (whole entry): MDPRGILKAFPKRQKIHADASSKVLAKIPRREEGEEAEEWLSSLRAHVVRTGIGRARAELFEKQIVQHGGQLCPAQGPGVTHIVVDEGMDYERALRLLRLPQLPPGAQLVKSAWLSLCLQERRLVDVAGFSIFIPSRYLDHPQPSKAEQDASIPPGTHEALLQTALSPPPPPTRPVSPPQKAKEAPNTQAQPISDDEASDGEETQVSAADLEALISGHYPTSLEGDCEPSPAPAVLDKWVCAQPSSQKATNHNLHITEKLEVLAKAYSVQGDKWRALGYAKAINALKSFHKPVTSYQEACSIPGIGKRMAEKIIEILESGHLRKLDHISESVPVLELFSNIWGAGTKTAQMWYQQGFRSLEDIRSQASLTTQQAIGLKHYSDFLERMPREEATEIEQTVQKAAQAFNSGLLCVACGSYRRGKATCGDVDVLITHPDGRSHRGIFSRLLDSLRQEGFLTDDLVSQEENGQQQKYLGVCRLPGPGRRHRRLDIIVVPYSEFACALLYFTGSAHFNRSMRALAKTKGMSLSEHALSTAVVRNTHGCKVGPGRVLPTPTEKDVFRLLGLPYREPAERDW
Method in brief: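 Full-length recombinant human pol λ (>90% pure) was tested for template-independent activity. Acid-insoluble radioactivity was counted, and ID50 came from dose–response fitting.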

DNA polymerase beta = DNA polymerase beta (Homo sapiens, UniProt P06746); assay: Inhibition of human recombinant DNA polymerase beta
[2] = biological target: T1, DNA polymerase lambda (Homo sapiens); assay: Inhibition of human recombinant full length DNA polymerase lambda using [3H]dTTP as substrate and 10 poly(dA)/oligo(dT) as template-primer after 15 mins by scintillation counting analysis
Method in brief: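 Recombinant full-length human pol λ at 50 nM was assayed with 0.2 μM poly(dA)/oligo(dT)10:1 (3′-OH ends) and 5 μM [3H]dTTP (5 Ci/mmol). Incubation was 15 min at 37 °C. TCA precipitates were scintillation counted.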

[3] = biological target: DNA nucleotidylexotransferase (Homo sapiens, UniProt P04053); assay: Inhibition of human recombinant TdT using [3H]dNTP as substrate after 10 mins by scintillation counting analysis
DNA nucleotidylexotransferase, sequence (P04053 whole entry): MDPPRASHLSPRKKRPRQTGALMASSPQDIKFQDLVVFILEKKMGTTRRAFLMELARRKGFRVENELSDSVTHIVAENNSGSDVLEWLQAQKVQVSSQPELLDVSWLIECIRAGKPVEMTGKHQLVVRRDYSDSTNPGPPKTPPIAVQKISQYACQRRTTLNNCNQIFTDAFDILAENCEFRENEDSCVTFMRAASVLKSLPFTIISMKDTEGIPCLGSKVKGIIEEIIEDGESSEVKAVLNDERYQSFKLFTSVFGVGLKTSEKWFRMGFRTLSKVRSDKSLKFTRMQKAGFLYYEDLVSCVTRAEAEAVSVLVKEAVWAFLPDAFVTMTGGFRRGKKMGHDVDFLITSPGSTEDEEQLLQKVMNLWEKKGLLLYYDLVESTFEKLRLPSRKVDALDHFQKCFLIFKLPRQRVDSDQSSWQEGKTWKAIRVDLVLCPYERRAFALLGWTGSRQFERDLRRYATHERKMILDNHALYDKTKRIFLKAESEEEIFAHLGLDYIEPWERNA
Method in brief: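 TdT was from Trevigen. TCA-precipitated radioactivity was counted. ID50 came from dose–response fitting. For kinetics, DNA or dNTP was varied at increasing inhibitor, and Ki was obtained via Cheng–Prusoff for a competitive model.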

MOLT-4 = assay: Cytotoxicity against human MOLT4 cells overexpressing TdT assessed as growth inhibition after 24 to 48 hrs by MTT assay; assay type: functional, cell-based
Method in brief: (§1)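 MOLT-4 cells were grown in RPMI-1640 and HeLa cells in DMEM, with 10% FCS at 37 °C. Cells were seeded at 10^5 per well, given 24 h to attach, then exposed to compounds (0.1–100 range) for 24 or 48 h. MTT at 1 mg/mL was added for 2 h at 37 °C, formazan was dissolved in DMSO, and absorbance read at 550 nm versus 0.5% DMSO vehicle. IC50 was obtained by regression, in triplicate.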

HeLa = assay: Cytotoxicity against TdT-deficient human HeLa cells assessed as growth inhibition after 24 to 48 hrs by MTT assay; assay type: cell-based; method in brief: as §1

Row | ID50 [1] [µM] | pIC50 (DNA polymerase beta) | ID50 [2] [µM] | ID50 [3] [µM] | SMILES | pIC50 (MOLT-4) | pIC50 (HeLa)
1 | > 40 | < 4.40 | > 40 | > 40 | CCOC(=O)C(=O)CC(=O)/C=C/c1cn(Cc2ccc(OC)cc2)c2ccccc12 | – | –
2 | 34 | 4.40 | > 40 | 1.4 | N#Cc1ccc(Cn2cc(/C=C/C(=O)CC(=O)C(=O)O)c3ccccc32)cc1 | < 4.40 | < 4.40
3 | > 40 | < 4.40 | > 40 | 3.1 | CCCn1cc(/C=C/C(=O)CC(=O)C(=O)O)c2ccccc21 | 4.30 | < 4.40
4 | > 40 | < 4.40 | > 40 | > 40 | CCOC(=O)C(=O)CC(=O)/C=C/c1cn(Cc2ccc(C#N)cc2)c2ccccc12 | – | –
5 | > 40 | < 4.40 | > 40 | > 40 | CCOC(=O)C(=O)CC(=O)/C=C/c1cn(CC(=O)N(C)C)c2ccccc12 | – | –
6 | > 40 | < 4.40 | > 40 | 40 | CCOC(=O)C(=O)CC(=O)/C=C/c1cn(Cc2ccc(O)cc2)c2ccccc12 | – | –
7 | > 40 | < 4.40 | > 40 | > 40 | C/C=C/n1cc(/C=C/C(=O)CC(=O)C(=O)OCC)c2ccccc21 | – | –
8 | > 40 | < 4.40 | > 40 | 10 | O=C(/C=C/c1cn(Cc2ccc(Cl)cc2)c2ccccc12)CC(=O)C(=O)O | 4.72 | < 4.40
9 | 40 | < 4.40 | > 40 | 24 | O=C(/C=C/c1cn(CC(=O)N2CCOCC2)c2ccccc12)CC(=O)C(=O)O | < 4.40 | < 4.40
10 | 5 | < 4.40 | > 40 | 7.3 | C/C=C/Cn1cc(/C=C/C(=O)CC(=O)C(=O)O)c2ccccc21 | < 4.40 | < 4.40
11 | > 40 | < 4.40 | > 40 | > 40 | CCOC(=O)C(=O)CC(=O)/C=C/c1cn(C=C(C)C)c2ccccc12 | – | –
12 | > 40 | < 4.40 | > 40 | > 40 | CCOC(=O)C(=O)CC(=O)/C=C/c1cn(Cc2ccc(F)cc2)c2ccccc12 | – | –
13 | > 40 | < 4.40 | > 40 | > 40 | CCCn1cc(/C=C/C(=O)CC(=O)C(=O)OCC)c2ccccc21 | – | –
14 | > 40 | < 4.40 | > 40 | > 40 | CCOC(=O)C(=O)CC(=O)/C=C/c1cc(C(=O)c2ccccc2)cn1Cc1ccccc1 | – | –
15 | 40 | < 4.40 | > 40 | 2.5 | C=C(C)Cn1cc(/C=C/C(=O)CC(=O)C(=O)O)c2ccccc21 | 4.40 | 4.40
16 | > 40 | < 4.40 | > 40 | 40 | CCOC(=O)C(=O)CC(=O)/C=C/c1cn(Cc2ccc(Cl)cc2)c2ccccc12 | – | –
17 | 44 | < 4.40 | > 40 | 6 | CCOC(=O)C(=O)CC(=O)/C=C/c1cc(C(=O)c2cccc(F)c2)c[nH]1 | 4.52 | < 4.40
18 | > 40 | < 4.40 | > 40 | > 40 | C/C=C/Cn1cc(/C=C/C(=O)CC(=O)C(=O)OCC)c2ccccc21 | – | –
19 | 20 | < 4.40 | > 40 | 16 | O=C(/C=C/c1cc(C(=O)c2ccccc2)cn1Cc1ccccc1)CC(=O)C(=O)O | < 4.40 | < 4.40

Row | ID50 [1] [µM] | pIC50 (DNA polymerase beta) | ID50 [2] [µM] | ID50 [3] [µM] | SMILES | pIC50 (MOLT-4) | pIC50 (HeLa)
20 | > 40 | < 4.40 | > 40 | > 40 | CCOC(=O)C(=O)CC(=O)/C=C/c1cn(CCC(C)C)c2ccccc12 | – | –
21 | 40 | < 4.40 | > 40 | 8.9 | CN(C)C(=O)Cn1cc(/C=C/C(=O)CC(=O)C(=O)O)c2ccccc21 | < 4.40 | < 4.40
22 | > 40 | < 4.40 | 9 | 31 | O=C(/C=C/c1cn(-c2ccc(Cl)cc2)c2ccccc12)CC(=O)C(=O)O | 4.57 | < 4.40
23 | > 40 | < 4.40 | > 40 | 5.2 | O=C(/C=C/c1cn(-c2ccc(O)cc2)c2ccccc12)CC(=O)C(=O)O | < 4.40 | < 4.40
24 | 2 | < 4.40 | > 50 | 47 | O=C(/C=C/c1cn(-c2ccccc2)c2ccccc12)CC(=O)C(=O)O | < 4.40 | < 4.40
25 | 9 | < 4.40 | > 40 | 13.8 | CC(C)=Cn1cc(/C=C/C(=O)CC(=O)C(=O)O)c2ccccc21 | 4.52 | < 4.40
26 | > 40 | < 4.40 | > 40 | > 40 | CCOC(=O)C(=O)CC(=O)/C=C/c1cc(C(=O)c2ccccc2)cn1Cc1ccc(F)cc1 | – | –
27 | > 40 | < 4.40 | > 40 | > 40 | C=C(C)Cn1cc(/C=C/C(=O)CC(=O)C(=O)OCC)c2ccccc21 | – | –
28 | > 40 | – | > 40 | > 40 | CCOC(=O)C(=O)CC(=O)/C=C/c1cn(-c2ccccc2)c2ccccc12 | – | –
29 | 1.7 | < 4.40 | > 40 | 7.9 | O=C(/C=C/c1cn(Cc2ccccc2)c2ccccc12)CC(=O)C(=O)O | 4.82 | < 4.40
30 | > 40 | < 4.40 | > 40 | > 40 | CCOC(=O)C(=O)CC(=O)/C=C/c1cn(Cc2ccccc2)c2ccccc12 | < 4.40 | < 4.40
31 | > 40 | < 4.40 | > 40 | > 40 | CCOC(=O)C(=O)CC(=O)/C=C/c1cc(C(=O)c2ccccc2)cn1Cc1ccc(C#N)cc1 | – | –
32 | > 40 | < 4.40 | 6 | > 40 | CCOC(=O)C(=O)CC(=O)/C=C/c1cn(-c2ccc(Cl)cc2)c2ccccc12 | – | –
33 | > 40 | < 4.40 | 11 | 4.1 | CCOC(=O)C(=O)CC(=O)/C=C/c1cc(C(=O)c2ccc(F)cc2)c[nH]1 | 5.20 | < 4.40
34 | > 40 | 4.40 | > 40 | 6.8 | N#Cc1ccc(Cn2cc(C(=O)c3ccccc3)cc2/C=C/C(=O)CC(=O)C(=O)O)cc1 | 4.40 | < 4.40
35 | > 40 | < 4.40 | > 40 | > 40 | CCOC(=O)C(=O)CC(=O)/C=C/c1cn(CC(=O)N2CCOCC2)c2ccccc12 | – | –
36 | > 40 | < 4.40 | > 40 | > 40 | CCOC(=O)C(=O)CC(=O)/C=C/c1cn(-c2ccc(O)cc2)c2ccccc12 | – | –
37 | > 40 | < 4.40 | > 40 | > 40 | CCCCn1cc(/C=C/C(=O)CC(=O)C(=O)OCC)c2ccccc21 | – | –
